Bioassay records from PubChem.
Only some compounds are listed: those with a hit (about 2.2% of all), similar ones and a draw of the others.
RORa activator – activates the human nuclear receptor RORA. P35398. CHO-K1 Gal4-RORA LBD luciferase reporter, luminescence; percent increase over mock-subtracted basal signal. AID 560. activation, % at 10 µM. 65,000 compounds, 1.5% hits;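 active = activation above the mean of all tested compounds plus 3 SD, cut at about 49% in these data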;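 note: 0% = DMSO-treated RORA cells and 100% = added signal equal to DMSO minus mock-transfected cells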
Target sequence (P35398 whole entry, looked up, the tested form may be a part): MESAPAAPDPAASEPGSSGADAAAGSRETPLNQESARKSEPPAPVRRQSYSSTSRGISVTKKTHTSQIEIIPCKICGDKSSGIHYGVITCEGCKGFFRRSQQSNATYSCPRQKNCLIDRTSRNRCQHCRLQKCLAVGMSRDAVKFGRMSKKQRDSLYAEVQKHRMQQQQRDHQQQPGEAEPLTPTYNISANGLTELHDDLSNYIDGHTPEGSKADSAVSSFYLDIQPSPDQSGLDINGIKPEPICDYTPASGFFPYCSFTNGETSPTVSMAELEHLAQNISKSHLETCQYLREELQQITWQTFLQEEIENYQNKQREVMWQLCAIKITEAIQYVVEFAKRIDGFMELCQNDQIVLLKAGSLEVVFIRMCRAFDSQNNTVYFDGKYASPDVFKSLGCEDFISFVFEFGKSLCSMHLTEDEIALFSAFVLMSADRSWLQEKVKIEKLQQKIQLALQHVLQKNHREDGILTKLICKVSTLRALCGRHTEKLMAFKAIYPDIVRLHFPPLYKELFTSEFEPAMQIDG
Ec RNAP inh – inhibitors of Escherichia coli RNA polymerase | E. coli RNA polymerase, fluorescence transcription assay | 62,000 compounds, 0.2% hits | inhibition, %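 (tested at 10 µM)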 | AID 559 | P0A8V2; in the data active = inhibition above about 20%;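 note: 0% = enzyme without compound and 100% = no enzyme blank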
TNAP act mid DEA – activates human TNAP at intermediate phosphate acceptor concentration | P05186 | AID 813 | activation factor at 20 µM | purified TNAP, CDP-star luminescence, 100 mM DEA, 30 min; stronger effect = higher value; scale: 0 levamisole-inhibited, 1 vehicle-only enzyme | 64,000 tested, under 10 active;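 active = activation factor of at least 2 at 20 µM, relative to controls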
SF1 activator – SF-1 (human) activation; activation, % at 10 µM; 65,000 compounds, 1.9% hits; CHO-K1 Gal4-SF-1 LBD luciferase reporter; % increase over DMSO SF-1-specific signal;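 active = activation above the mean activation of all tested compounds plus 3 SD, cut at about 50% in these data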
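Material: CHO-K1 cells with Gal4–hSF-1 LBD chimera plus Gal4-driven luciferase / Input: 4,000 CHO-K1 cells per well / Incubation: compound exposure 20 h at 37 °C / Signal: luminescence read 15 min after SteadyLite luciferase reagent, after room-temperature equilibration / Read-out: percent activation versus DMSO / Benchmarks: DMSO negative control and −SF1 background wells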
AP complement – alternative pathway complement inhibition, orthogonal assay. Human serum alternative complement pathway, LPS-coated ELISA, C3 deposition; tested in compound mixtures. inhibition, % at 5 µM. 62,000 compounds, 0.08% hits;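 active = inhibition above 30% in each of the two pooled mixtures holding the compound, so the lower value exceeds 30%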;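 note: 0% = serum in Mg-EGTA without compound and 100% = EDTA serum blank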
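Assay system: Human serum alternative complement pathway, C3 deposition on LPS-coated wells | Incubation: 1 h serum-compound exposure at 37 °C | Doses: 5 µM per compound in ten-compound mixtures | Read-out: Percent inhibition | Technique: ELISA with HRP anti-human C3 antibody, TMB substrate, absorbance 450 nm | Replication: Two pool placements per compound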
MT1-MMP txn act – activates MT1-MMP transcription. HT1080 MT1-MMP promoter luciferase reporter, luminescence, overnight; stronger effect = higher value. activation factor at 10 µM. 86,000 compounds, 0.16% hits. AID 750;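 active = activation factor of at least 2 for MT1-MMP transcription at 10 µM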
* marks the source's active call; other numbers are inactive results; nt = no result shown.

SMILES	RORa activator	Ec RNAP inh	TNAP act mid DEA	SF1 activator	AP complement	MT1-MMP txn act
CCC(=O)n1nc(-c2ccc(OC)cc2)nc1SC	nt	nt	nt	nt	nt	1.1
CCCSc1nnc(NC(=O)Nc2ccc(F)cc2)s1	-1	5	0.9	-15	23	1.2
c1ccc(-c2nnc3sc(-c4cc5ccccc5o4)nn23)cc1	-16	nt	0.9	-18	5	1.2
CCOc1ccc(NC(=O)CN(C2CCCCC2)S(C)(=O)=O)cc1	nt	nt	nt	nt	nt	1.2
c1ccc2c(c1)NC1(CCCCC1)n1c-2nc2ccccc21	53*	-10	0.9	31	2	1.4
CC1(C)NC(=O)N(CCCOc2ccc(Br)cc2Cl)C1=O	19	-4	0.8	65*	11	1.4
COc1cccc(C2=NOC(C(=O)N3CCOCC3)C2)c1 (stereo not drawn)	20	-9	1	57*	-4	1.7
CN(C)c1ccc(-c2ccccc2)nn1	56*	6	0.9	26	0	1.2
CNC(=O)c1sc2nc(-c3ccc(OC)cc3)cn2c1C	62*	5	0.9	27	-5	1.3
Cn1c(NCc2c[nH]c3ccccc23)nc2ccccc21	64*	nt	0.9	78*	nt	1.5
CC(C)c1nc(N2CCN(C(=O)c3ccccc3)CC2)c(C#N)c2c1COC(C)(C)C2	18	6	1	53*	7	0.9
Cc1cccc(N(C)S(=O)(=O)c2ccc3[nH]c(=O)c(=O)[nH]c3c2)c1	-2	4	0.9	18	21	1.2
COc1cc(C(=O)Nc2ccc(S(=O)(=O)NC(C)(C)C)cc2)cc(OC)c1OC	nt	nt	nt	nt	nt	1.2
CC(C)CC(=O)Nc1cccc(C(=O)Nc2ccccc2C(=O)O)c1	nt	nt	nt	nt	nt	1.1
CCOc1ccc2nc(NC(=O)c3cnccn3)sc2c1	86*	nt	1.1	19	22	0.7
CCOc1ccc(NC(=O)CN(c2ccc(OC)cc2)S(C)(=O)=O)cc1	77*	2	0.9	26	5	1.6
CC1(C)CC(=O)C(C=Nc2ccc3[nH]ncc3c2)=C(O)C1	18	-3	0.8	79*	23	1.3
COc1ccc2nc(NCc3ccccc3)[nH]c2c1	52*	1	1	36	27	1.5
COc1ccc2nc(NC(=O)c3cc(C)oc3C)sc2c1	nt	nt	nt	nt	nt	1.4
CCOC(=O)c1[nH]c2ccc(OC)cc2c1C	28	7	0.9	59*	nt	1.4
O=C(Cn1cnc2c(oc3ccccc32)c1=O)c1ccccc1	93*	0	1	61*	10	1.5
CCOC(=O)c1cnc(-c2ccccc2)nc1N(C)C	nt	nt	nt	nt	nt	1.8
Cc1cc(C)n2nc(SCc3cc(=O)n4c(C)cccc4n3)nc2n1	-8	4	1	9	6	1
CC(C)Cc1cc(C(=O)NCCCN2CCOCC2)no1	-17	5	0.9	-2	15	nt
COc1ccc(C2=NO[C@@H]3C(=O)N(c4c(C)cccc4C)C(=O)[C@H]23)cc1OC	-3	24*	1	12	23	1
SMILES	RORa activator	Ec RNAP inh	TNAP act mid DEA	SF1 activator	AP complement	MT1-MMP txn act
Cc1c(C(=O)Nc2ccncc2)sc2nc(-c3ccccc3)cn12	-20	3	1	-15	10	1
CC1(C)C(C=C(Cl)Cl)C1C(=O)N1CCN(c2ccccc2)CC1 (stereo not drawn)	5	0	0.9	-15	17	1
CCCSc1nnc(-c2ccccc2N)c(=O)[nH]1	43	11	1	45	-5	1.3
c1ccc2oc(SCc3cn4ccccc4n3)nc2c1	58*	6	0.9	20	16	0.9
Cc1cc(C)c(S(=O)(=O)N(C)CC(N)=O)c(C)c1	11	-15	0.9	-1	-7	1.1
Clc1ccc(-n2ncc3c(NCc4ccco4)ncnc32)cc1	65*	8	0.9	76*	nt	1.3
CC(=O)Nc1c(O)nc(SCC(=O)Nc2cccc(C)c2)[nH]c1=O	nt	nt	nt	nt	nt	1.1
O=S(=O)(Cc1nc2ccccc2s1)c1ccccc1	50*	-1	0.9	110*	7	1.6
O=C(Nc1nnc(C2CCCO2)s1)c1cccs1 (stereo not drawn)	36	4	1	36	18	1.3
Cc1ccccc1-c1nnc(SCc2ccccc2)o1	42	-3	0.8	27	-1	1.7
CC(C)(C)NC(=O)Nc1ccc2nccnc2c1	90*	-5	1	49	4	1.3
CCOC(=O)c1oc2cccc(OCC(O)CNC(C)C)c2c1C (stereo not drawn)	7	9	0.9	2	32	1.1
Cc1cnc(NC(=O)COc2ccccc2)s1	54*	4	0.9	82*	-1	1.1
CCOC(=O)Nc1ccc2c(C)cc(=O)oc2c1	53*	-2	0.9	56*	-7	1.5
COc1ccc(C(=O)Nc2cc(C)on2)cc1	77*	3	1	-1	-12	0.7
Cc1c(-c2nc(N)nc(Nc3ccc(F)cc3)n2)oc2ccccc12	74*	9	0.9	78*	4	1.7
COc1ccc2nc(NC(=O)CSc3ccccc3)sc2c1	nt	nt	nt	nt	nt	1.1
Cc1cc(C)n2nc(Nc3ccccc3)cc2n1	23	12	0.8	62*	4	2*
CN1C(=O)CC(n2c(CO)nc3ccccc32)C1=O (stereo not drawn)	-1	5	1	18	6	1
COC(=O)c1ccc2c(c1)N(Cc1nc(-c3ccc(Cl)cc3)oc1C)C(=O)C1CCCN21 (stereo not drawn)	-16	0	0.9	-36	20	1.1
CN1CCc2c(sc3c2c(=O)n(-c2ccccc2)c2nnc(SCc4ccccc4F)n32)C1	-26	nt	0.9	-8	22	0.9
Cc1nnc(Sc2nc3c(c(=O)[nH]c(=O)n3C)n2Cc2ccccc2Cl)s1	-3	-2	0.9	-12	17	1
COC(=O)C1=C(C)NC(=O)CC1c1cc2c(cc1Br)OCO2 (stereo not drawn)	13	4	0.9	0	16	1.2
Cc1ccccc1C(=O)Nc1ccc(Br)c(C)n1	56*	2	0.9	36	9	1.4
O=CNC(Cc1ccccc1)C(=O)O (stereo not drawn)	nt	nt	nt	nt	nt	1.2
CC1CCCCN1Cc1nc2c(c(=O)n(C)c(=O)n2C)n1Cc1cccc2ccccc12 (stereo not drawn)	-8	7	0.9	-3	2	1.2
COc1ccc(-c2cc(C(=O)N3CCCCC3)no2)cc1OC	6	7	0.9	77*	5	1.7
